Experimental data taken from ChEMBL document CHEMBL4706502, “Synthesis and structure activity relationships of cyanopyridone based anti-tuberculosis agents” (Eur J Med Chem, 2020).
pIC50: −log10 of the molar value. Calls of active or inactive are those of the source. The calls are words filed in the database; no cut-off is given here.

Tests used:
[1] = test system: Mycobacterium tuberculosis; test: Antitubercular activity against Mycobacterium tuberculosis H37Rv ATCC 27294 assessed as reduction in microbial growth under 7H9/glucose medium after 1 week by two fold serial dilution method; type: functional; settings: H37Rv ATCC 27294, 168 h, time 1 weeks
Procedure, shortened: (§1)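 M. tuberculosis H37Rv grown to OD650nm 0.2-0.3 and diluted 1000-fold; about 1× 10^4 bacteria per well. Compounds taken from DMSO stocks and 2-fold serially diluted, in duplicate. Incubated 37 °C for 1 week, read by inverted mirror. MIC = lowest concentration giving complete growth inhibition. Isoniazid positive control, DMSO negative control. Media: GAST/Fe pH 6.6 or 7H9/glucose/casitone/Tyloxapol.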

[2] = test system: Mycobacterium tuberculosis; test: Antitubercular activity against Mycobacterium tuberculosis H37Rv ATCC 27294 assessed as reduction in microbial growth under GAST/Fe medium after 1 week by two fold serial dilution method; type: functional; settings: H37Rv ATCC 27294, 168 h, time 1 weeks; procedure, shortened: as §1
[3] = Cytotoxicity against human MRC5 cells assessed as reduction in cell viability after 24 hrs by NRU assay; type: cell-based
[4] = Selectivity index, ratio of CC50 for human MRC5 cells to ratio of MIC99 for antitubercular activity against Mycobacterium tuberculosis H37Rv ATCC 27294 assessed as reduction in microbial growth under GAST/Fe medium; type: toxicity; settings: read-out: Selectivity Index
[5] = Selectivity index, ratio of CC50 for human MRC5 cells to ratio of MIC99 for antitubercular activity against Mycobacterium tuberculosis H37Rv ATCC 27294 assessed as reduction in microbial growth under 7H9/glucose medium; type: toxicity; settings: read-out: Selectivity Index
[6] = Inhibition of wild-type Mycobacterium tuberculosis thymidylate kinase expressed in Escherichia coli BLi5 competent cells using dTMP as substrate by lactate dehydrogenase, pyruvate kinase and nucleoside diphosphate kinase coupled spectrophotometric method
Procedure, shortened: (§2)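 Purified MtbTMPK in a coupled spectrophotometric assay. Substrates fixed at dTMP 0.05 mM and ATP 0.5 mM. Compounds in DMSO, serially diluted; IC50 calculated, or no inhibition recorded at 0.2 mM.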

[7] = test system: Mycobacterium tuberculosis; test: Inhibition of wild-type Mycobacterium tuberculosis thymidylate kinase expressed in Escherichia coli BLi5 competent cells at 0.2 mM using dTMP as substrate by lactate dehydrogenase, pyruvate kinase and nucleoside diphosphate kinase coupled spectrophotometric method; procedure, shortened: as §2

Row | SMILES | MIC99 [1] [µM] | MIC99 [2] [µM] | CC50 at 24 h [3] [µM] | selectivity ratio [4] | selectivity ratio [5] | pIC50 [6] | inhibition [7]
1 | C[S+]([O-])c1c(-c2ccc(-c3ccccc3)cc2)c[nH]c(=O)c1C#N (centres undefined) | 1.2 | 2.3 | > 64 | 27.8 | 50 | – | –
2 | C[S+]([O-])c1c(-c2ccc(OCc3ccccc3)cc2)c[nH]c(=O)c1C#N (centres undefined) | 9.4 | 4.7 | 25 | – | – | – | –
3 | C[S+]([O-])c1c(-c2cccc(OCc3ccc(Cl)c(Cl)c3)c2)c[nH]c(=O)c1C#N (centres undefined) | 9.4 | 9.4 | > 64 | – | – | – | –
4 | C[S+]([O-])c1c(-c2cccc(OCc3ccccc3[N+](=O)[O-])c2)c[nH]c(=O)c1C#N (centres undefined) | 37 | 19 | 64 | – | – | – | –
5 | C[S+]([O-])c1c(-c2ccc(Oc3ccc(Cl)c(Cl)c3)cc2)c[nH]c(=O)c1C#N (centres undefined) | 9.4 | 19 | 28 | – | – | – | –
6 | C[S+]([O-])c1cc(-c2cccc(Br)c2)[nH]c(=O)c1C#N (centres undefined) | 19 | 19 | – | – | – | 4.55 | –
7 | CS(=O)(=O)c1c(-c2ccc(C(F)(F)F)cc2)c[nH]c(=O)c1C#N | > 50 | > 50 | > 64 | – | – | – | –
8 | C[S+]([O-])c1c(-c2ccc(Oc3ccc(Cl)cc3)cc2)c[nH]c(=O)c1C#N (centres undefined) | 9.4 | 9.4 | 25 | – | – | – | –
9 | C[S+]([O-])c1c(-c2ccccc2)c[nH]c(=O)c1C#N (centres undefined) | 25 | 37 | > 64 | – | – | – | inactive
10 | COc1ccc(-c2c[nH]c(=O)c(C#N)c2[S+](C)[O-])cc1 (centres undefined) | > 100 | > 100 | > 64 | – | – | – | –
11 | C[S+]([O-])c1c(-c2cccc(Oc3ccc(Cl)cc3)c2)c[nH]c(=O)c1C#N (centres undefined) | 12.5 | 9.5 | 24 | – | – | – | –
12 | C[S+]([O-])c1c(-c2ccc(Oc3ccccc3)cc2)c[nH]c(=O)c1C#N (centres undefined) | 25 | 3.13 | > 64 | – | – | – | inactive
13 | COc1ccc(Oc2cccc(-c3c[nH]c(=O)c(C#N)c3[S+](C)[O-])c2)cc1 (centres undefined) | 25 | 6.25 | 30 | – | – | – | –
14 | C[S+]([O-])c1c(-c2ccc(Cl)cc2)c[nH]c(=O)c1C#N (centres undefined) | 19 | 25 | > 64 | – | – | – | –
15 | C[S+]([O-])c1c(-c2cccc(Oc3ccc(Cl)c(Cl)c3)c2)c[nH]c(=O)c1C#N (centres undefined) | 12.5 | 19 | 8 | – | – | – | –
16 | C[S+]([O-])c1c(-c2ccc(C(F)(F)F)cc2)c[nH]c(=O)c1C#N (centres undefined) | 37 | 19 | > 64 | – | – | – | –
17 | C[S+]([O-])c1c(-c2ccc(Cl)c(Cl)c2)c[nH]c(=O)c1C(N)=O (centres undefined) | 50 | ≥ 50 | 16 | – | – | – | –
18 | C[S+]([O-])c1c(-c2cccc(Cl)c2)c[nH]c(=O)c1C#N (centres undefined) | 19 | 37 | > 64 | – | – | – | –

Row | SMILES | MIC99 [1] [µM] | MIC99 [2] [µM] | CC50 at 24 h [3] [µM] | selectivity ratio [4] | selectivity ratio [5] | pIC50 [6] | inhibition [7]
19 | COc1ccc(Oc2ccc(-c3c[nH]c(=O)c(C#N)c3[S+](C)[O-])cc2)cc1 (centres undefined) | 19 | 9.4 | 23 | – | – | – | –
20 | Cc1ccc(Oc2ccc(-c3c[nH]c(=O)c(C#N)c3[S+](C)[O-])cc2)cc1 (centres undefined) | 9.4 | 4.7 | 28 | – | – | – | –
21 | C[S+]([O-])c1c(-c2cccc(OCc3cccc(Cl)c3)c2)c[nH]c(=O)c1C#N (centres undefined) | 9.4 | 9.4 | > 64 | – | – | – | –
22 | C[S+]([O-])c1c(-c2ccc(Cl)c(Cl)c2)c[nH]c(=O)c1C#N (centres undefined) | 19 | 12.5 | > 64 | – | – | – | –
23 | CS(=O)(=O)c1c(-c2ccccc2Cl)c[nH]c(=O)c1C#N | 37 | > 50 | > 64 | – | – | – | –
24 | C[S+]([O-])c1c(-c2cccc(OCc3ccccc3)c2)c[nH]c(=O)c1C#N (centres undefined) | 19 | 6.25 | 25 | – | – | – | –
25 | NNC(=O)c1ccncc1 [ISONIAZID] | 0.15 | 0.2 | – | – | – | – | –
26 | CSc1c(-c2ccccc2)c[nH]c(=O)c1C#N | 100 | ≥ 100 | 64 | – | – | 3.69 | –
27 | Cc1ccc(Oc2cccc(-c3c[nH]c(=O)c(C#N)c3[S+](C)[O-])c2)cc1 (centres undefined) | 25 | 6.25 | 30 | – | – | – | –
28 | C[S+]([O-])c1c(-c2ccccc2Cl)c[nH]c(=O)c1C#N (centres undefined) | 12.5 | 37 | > 64 | – | – | – | –
29 | C[S+]([O-])c1c(-c2cccc(Oc3ccccc3)c2)c[nH]c(=O)c1C#N (centres undefined) | 37 | – | 32 | – | – | – | inactive
30 | C[S+]([O-])c1c(-c2ccc(Br)cc2)c[nH]c(=O)c1C#N (centres undefined) | 12.5 | 19 | > 64 | – | – | – | –
31 | C[S+]([O-])c1c(-c2cccc(OCc3ccccc3Cl)c2)c[nH]c(=O)c1C#N (centres undefined) | 9.4 | 4.7 | 25 | – | – | – | –
32 | C[S+]([O-])c1c(-c2cccc(OCc3ccc(Cl)cc3)c2)c[nH]c(=O)c1C#N (centres undefined) | 9.4 | 9.4 | 31 | – | – | – | –
33 | CS(=O)(=O)c1c(-c2ccc(Cl)c(Cl)c2)c[nH]c(=O)c1C(N)=O | – | 19 | > 64 | – | – | – | –
34 | C[S+]([O-])c1c(-c2ccccc2Oc2ccccc2)c[nH]c(=O)c1C#N (centres undefined) | 50 | 9.4 | 30 | – | – | – | inactive
35 | CS(=O)(=O)c1c(-c2cccc(Cl)c2)c[nH]c(=O)c1C#N | > 50 | > 50 | > 64 | – | – | – | –
